Measurements from ChEMBL document CHEMBL4152197, “Proteolysis Targeting Chimeras (PROTACs) of Anaplastic Lymphoma Kinase (ALK)” (Eur J Med Chem, 2018).
Calls of active or inactive are those of the source. No cut-off for these calls is given here.

Assays:
[1] = target: T1, Protein cereblon/ALK tyrosine kinase receptor/Nucleophosmin (Homo sapiens) (UniProt Q9UM73+P06748+Q96SW2); assay: Induction of CRL4/CRBN ubiquitin ligase-mediated NPM-ALK fusion protein degradation in human SU-DHL1 cells pretreated with pomalidomide for 2 hrs followed by compound addition at 100 nM and measured after 6 hrs by Western blot analysis; assay type: cell-based
[2] = target: T2, Protein cereblon/ALK tyrosine kinase receptor/Echinoderm microtubule-associated protein-like 4 (Homo sapiens) (UniProt Q9UM73+Q9HC35+Q96SW2); assay: Induction of CRL4/CRBN ubiquitin ligase-mediated EML4-ALK fusion protein degradation assessed as inhibition of ALK autophosphorylation at Y1507 residue in human NCI-H2228 cells at 60 nM after 8 to 24 hrs by Western blot analysis; assay type: cell-based
Outline: (§1)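 Time course by immunoblot. SU-DHL-1 (30 nM) or NCI-H2228 (60 nM) cells in RPMI-1640 with 10% FBS were held at a fixed degrader concentration and harvested over time up to 24 h. Lysates in Laemmli buffer were blotted for ALK fusion protein, p-ALK Y1507 and p-STAT3 Y705, with GAPDH as the loading reference.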

[3] = target: T2, Protein cereblon/ALK tyrosine kinase receptor/Echinoderm microtubule-associated protein-like 4 (Homo sapiens); assay: Induction of CRL4/CRBN ubiquitin ligase-mediated EML4-ALK fusion protein degradation in human NCI-H2228 cells assessed as reduction in STAT3 phosphorylation at Y705 residue after 16 hrs by Western blot analysis; assay type: cell-based
Outline: (§2)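 SU-DHL-1 or NCI-H2228 cells, grown in RPMI-1640 with 10% FBS at 37 °C under 5% CO₂, were exposed to DMSO or serial dilutions of compound (up to 100 nM) for 16 h. Cells were lysed in Laemmli buffer and run on SDS-PAGE/PVDF immunoblots probed for ALK, p-ALK Y1507, STAT3, p-STAT3 Y705 and GAPDH. Band levels were normalized to GAPDH. DC50 was taken from a variable-slope fit, triplicate independent experiments, mean ± SEM.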

[4] = target: T1, Protein cereblon/ALK tyrosine kinase receptor/Nucleophosmin (Homo sapiens); assay: Induction of CRL4/CRBN ubiquitin ligase-mediated NPM-ALK fusion protein degradation in human SU-DHL1 cells assessed as reduction in STAT3 phosphorylation at Y705 residue pretreated at 100 nM for 2 hrs followed by compound washout and measured after 8 hrs by Western blot analysis; assay type: cell-based
Outline: (§3)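 Washout in SU-DHL-1 cells: DMSO or 100 nM compound for 2 h, then a PBS wash and incubation in fresh medium for the indicated times. Lysates were immunoblotted for NPM-ALK, p-ALK Y1507 and p-STAT3 Y705, with GAPDH as the reference.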

[5] = target: T3, ALK tyrosine kinase receptor (Homo sapiens, UniProt Q9UM73); assay: Inhibition of ALK autophosphorylation at Y1507 residue in human SU-DHL1 cells pretreated with MG-132 for 2 hrs followed by compound addition at 100 nM and measured after 6 hrs by Western blot analysis; assay type: cell-based
SU-DHL-1 [6] = assay: Toxicity against human SU-DHL1 cells assessed as cell death over 100 nM after 3 days by luminescence-based CellTiter-Glo assay; settings: su-dhl-1, 72 h
[7] = target: T3, ALK tyrosine kinase receptor; assay: Inhibition of ALK autophosphorylation at Y1507 residue in human SU-DHL1 cells pretreated with MLN4924 for 2 hrs followed by compound addition at 100 nM and measured after 6 hrs by Western blot analysis; assay type: cell-based
NCI-H2228 = assay: Growth inhibition of human NCI-H2228 cells after 3 days by luminescence-based CellTiter-Glo assay; assay type: functional, cell-based; settings: for IC50: NCI-H2228, 72 h
[8] = target: T2, Protein cereblon/ALK tyrosine kinase receptor/Echinoderm microtubule-associated protein-like 4 (Homo sapiens); assay: Induction of CRL4/CRBN ubiquitin ligase-mediated EML4-ALK fusion protein degradation in human NCI-H2228 cells assessed as reduction in EML4-ALK fusion protein levels at 60 nM after 8 to 24 hrs hrs by Western blot analysis; assay type: cell-based; outline: as §1
[9] = target: T1, Protein cereblon/ALK tyrosine kinase receptor/Nucleophosmin (Homo sapiens); assay: Induction of CRL4/CRBN ubiquitin ligase-mediated NPM-ALK fusion protein degradation in human SU-DHL1 cells assessed as inhibition of ALK autophosphorylation at Y1507 residue pretreated at 100 nM for 2 hrs followed by compound washout and measured after 8 hrs by Western blot analysis; assay type: cell-based; outline: as §3
[10] = target: T1, Protein cereblon/ALK tyrosine kinase receptor/Nucleophosmin (Homo sapiens); assay: Induction of CRL4/CRBN ubiquitin ligase-mediated NPM-ALK fusion protein degradation in human SU-DHL1 cells assessed as reduction in NPM-ALK fusion protein levels at 100 nM after 16 hrs by Western blot analysis; assay type: cell-based; set-up: scale not given: the % may be the effect or the level left; outline: as §2
[11] = Plasma concentration in Swiss Albino mouse at 50 mg/kg, ip after 12 hrs; assay type: ADME, organism-based
Outline: (§4)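 Male Swiss Albino mice received a single 50 mg/kg intraperitoneal dose, with clinical signs monitored. Plasma was sampled at 30 min, 1, 2, 4, 8 and 12 h post dose. Values are the average of 3 animals ± SD.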

[12] = target: T3, ALK tyrosine kinase receptor; assay: Inhibition of ALK in human SU-DHL1 cells assessed as reduction in STAT3 phosphorylation at Y705 residue at 100 nM after 16 hrs by Western blot analysis; assay type: cell-based; outline: as §2
[13] = target: T3, ALK tyrosine kinase receptor; assay: Inhibition of ALK autophosphorylation at Y1507 residue in human NCI-H2228 cells after 16 hrs by Western blot analysis; assay type: cell-based; outline: as §2
[14] = target: T1, Protein cereblon/ALK tyrosine kinase receptor/Nucleophosmin (Homo sapiens); assay: Induction of CRL4/CRBN ubiquitin ligase-mediated NPM-ALK fusion protein degradation in human SU-DHL1 cells pretreated at 100 nM for 2 hrs followed by compound washout and measured after 8 hrs by Western blot analysis; assay type: cell-based; outline: as §3
[15] = target: T1, Protein cereblon/ALK tyrosine kinase receptor/Nucleophosmin (Homo sapiens); assay: Induction of CRL4/CRBN ubiquitin ligase-mediated NPM-ALK fusion protein degradation in human SU-DHL1 cells pretreated with MLN4924 for 2 hrs followed by compound addition at 100 nM and measured after 6 hrs by Western blot analysis; assay type: cell-based
[16] = target: T2, Protein cereblon/ALK tyrosine kinase receptor/Echinoderm microtubule-associated protein-like 4 (Homo sapiens); assay: Induction of CRL4/CRBN ubiquitin ligase-mediated EML4-ALK fusion protein degradation in human NCI-H2228 cells assessed as reduction in STAT3 phosphorylation at Y705 residue at 60 nM after 8 to 24 hrs by Western blot analysis; assay type: cell-based; outline: as §1
Mus musculus = assay: Toxicity in Swiss Albino mouse assessed as drug tolerability at 50 mg/kg, ip; assay type: organism-based; settings: in vivo; outline: as §4
[17] = target: T1, Protein cereblon/ALK tyrosine kinase receptor/Nucleophosmin (Homo sapiens); assay: Induction of CRL4/CRBN ubiquitin ligase-mediated NPM-ALK fusion protein degradation in human SU-DHL1 cells pretreated with MG-132 for 2 hrs followed by compound addition at 100 nM and measured after 6 hrs by Western blot analysis; assay type: cell-based
[18] = Plasma concentration in Swiss Albino mouse at 50 mg/kg, ip after 2 hrs; assay type: ADME, organism-based; outline: as §4
[19] = target: T3, ALK tyrosine kinase receptor; assay: Inhibition of ALK autophosphorylation at Y1507 residue in human SU-DHL1 cells at 100 nM after 16 hrs by Western blot analysis; assay type: cell-based; outline: as §2
[20] = target: T3, ALK tyrosine kinase receptor; assay: Inhibition of ALK autophosphorylation at Y1507 residue in human SU-DHL1 cells after 16 hrs by Western blot analysis; assay type: cell-based; outline: as §2
[21] = target: T3, ALK tyrosine kinase receptor; assay: Inhibition of ALK autophosphorylation at Y1507 residue in human SU-DHL1 cells pretreated with pomalidomide for 2 hrs followed by compound addition at 100 nM and measured after 6 hrs by Western blot analysis; assay type: cell-based
[22] = target: T1, Protein cereblon/ALK tyrosine kinase receptor/Nucleophosmin (Homo sapiens); assay: Induction of CRL4/CRBN ubiquitin ligase-mediated NPM-ALK fusion protein degradation in human SU-DHL1 cells pretreated with ceritinib for 2 hrs followed by compound addition at 100 nM and measured after 6 hrs by Western blot analysis; assay type: cell-based
[23] = target: T3, ALK tyrosine kinase receptor; assay: Binding affinity to wild-type human partial length ALK (I1088 to E1409 residues) expressed in mammalian expression system by KINOMEscan assay
SU-DHL-1 [24] = assay: Growth inhibition of human SU-DHL1 cells after 3 days by luminescence-based CellTiter-Glo assay; assay type: functional, cell-based

Compound	Activity [1]	Activity [2]	Activity [3]	Activity [4]	inhibition [5]	Activity (SU-DHL-1 [6])	inhibition [7]	IC50 (NCI-H2228)	Activity [8]	Activity [9]	Activity [10]	inhibition [12]	inhibition [13]	Activity [14]	Activity [15]	Activity [16]	Activity [17]	inhibition [19]	inhibition [20]	inhibition [21]	further results
Cc1cc(Nc2ncc(Cl)c(Nc3ccccc3S(=O)(=O)C(C)C)n2)c(OC(C)C)cc1C1CCN(CC(=O)NCCNc2cccc3c2C(=O)N(C2CCC(=O)NC2=O)C3=O)CC1 (configuration not stated)	inactive	Active	Dose-dependent effect	inactive	Active	Toxic	Active	33 nM	Active	inactive	> 90%	> 90%	Dose-dependent effect	inactive	inactive	Active	inactive	> 90%	Dose-dependent effect	Active	concentration at 12 h [11]: 340 nM; Activity (Mus musculus): Non-Toxic; concentration at 2 h [18]: 3000 nM; Activity [22]: Active
Cc1cc(Nc2ncc(Cl)c(Nc3ccccc3S(=O)(=O)C(C)C)n2)c(OC(C)C)cc1C1CCN(CC(=O)NCCOCCOCCOCCOCCOCCNc2cccc3c2C(=O)N(C2CCC(=O)N(C)C2=O)C3=O)CC1 (configuration not stated)																					growth inhibition (GI) (NCI-H2228): inactive; Kd [23]: 54 nM; growth inhibition (GI) (SU-DHL-1 [24]): inactive
Cc1cc(Nc2ncc(Cl)c(Nc3ccccc3S(=O)(=O)C(C)C)n2)c(OC(C)C)cc1C1CCN(CC(=O)NCCNc2cccc3c2C(=O)N(C2CCC(=O)N(C)C2=O)C3=O)CC1 (configuration not stated)																					growth inhibition (GI) (NCI-H2228): inactive; Kd [23]: 78 nM; growth inhibition (GI) (SU-DHL-1 [24]): inactive
Cc1cc(Nc2ncc(Cl)c(Nc3ccccc3S(=O)(=O)C(C)C)n2)c(OC(C)C)cc1C1CCN(CC(=O)NCCOCCOCCOCCOCCOCCNc2cccc3c2C(=O)N(C2CCC(=O)NC2=O)C3=O)CC1 (configuration not stated)	inactive	Active	Dose-dependent effect	inactive	Active	Toxic	Active	46 nM	Active	inactive	> 90%	> 90%	Dose-dependent effect	inactive	inactive	Active	inactive	> 90%	Dose-dependent effect	Active	Activity [22]: Active
Cc1cc(Nc2ncc(Cl)c(Nc3ccccc3S(=O)(=O)C(C)C)n2)c(OC(C)C)cc1C1CCNCC1 [CERITINIB]						Toxic															
